Experimental data reported in ChEMBL document CHEMBL4020790, “Quinazolinone derivatives as inhibitors of homologous recombinase RAD51” (Bioorg Med Chem Lett, 2017).
Active and inactive are the calls of the source. No cut-off for these calls is given here.

How the values were obtained:
MDA-MB-231 [1] = assay: Cytotoxicity against human MDA-MB-231 cells assessed as decrease in cell viability at 10 uM in presence of 6-Gy gamma-irradiation measured up to 120 hrs by CellTiter96 AQueous one solution cell proliferation assay; type: functional, cell-based
Method in brief: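 MDA-MB-231 cells given 10 μM compound with or without 6 Gy irradiation; proliferation followed over a 120 h time course and expressed as mean % proliferation from 3 independent experiments; area under the curve calculated from the proliferation data.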

[2] = molecular target: T1, DNA repair protein RAD51 homolog 1 (Homo sapiens) (UniProt Q06609); assay: Inhibition of RAD51 in human MDA-MB-231 cells assessed as reduction in DNA damage-induced RAD51 foci formation at 10 uM incubated for 16 hrs followed by 6-Gy gamma-irradiation measured after 6 hrs by immunofluoresent assay; type: cell-based
T1 sequence (whole entry): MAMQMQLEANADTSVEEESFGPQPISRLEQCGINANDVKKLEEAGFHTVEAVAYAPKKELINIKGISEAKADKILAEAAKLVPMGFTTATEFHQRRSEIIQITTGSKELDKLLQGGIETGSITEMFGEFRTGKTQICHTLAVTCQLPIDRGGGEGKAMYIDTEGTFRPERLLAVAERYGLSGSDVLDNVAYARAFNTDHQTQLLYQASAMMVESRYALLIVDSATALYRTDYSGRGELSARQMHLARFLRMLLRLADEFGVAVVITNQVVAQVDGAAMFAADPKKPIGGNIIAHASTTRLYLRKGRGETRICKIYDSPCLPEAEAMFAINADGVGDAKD
Method in brief: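 MDA-MB-231 cells given 10 μM compound, then 6 Gy irradiation; RAD51 foci scored by immunofluorescence, with the read-out taken as the ratio of RAD51-positive to γH2AX-positive cells.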

MDA-MB-231 [3] = assay: Cytotoxicity against human MDA-MB-231 cells assessed as decrease in cell viability at 10 uM measured up to 120 hrs by CellTiter96 AQueous one solution cell proliferation assay; type: functional, cell-based
Method in brief: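 MDA-MB-231 cells exposed to 10 μM compound with or without 6 Gy irradiation; proliferation followed over a 120 h time course and expressed as mean % proliferation from 3 independent experiments; area under the curve derived from the proliferation data.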

[4] = molecular target: T1, DNA repair protein RAD51 homolog 1 (Homo sapiens); assay: Binding affinity to recombinant human RAD51 at 100 uM by SPR method
MCF-10A = assay: Cytotoxicity against human MCF10A cells assessed as decrease in cell viability after 120 hrs by MTS assay; type: cell-based
SUM-159-PT = assay: Cytotoxicity against human SUM159PT cells assessed as decrease in cell viability after 120 hrs by MTS assay; type: functional, cell-based
MDA-MB-468 = assay: Cytotoxicity against human MDA-MB-468 cells assessed as decrease in cell viability after 120 hrs by MTS assay; type: functional, cell-based; conditions: MDA-MB-468, 120 h
BT-549 = assay: Cytotoxicity against human BT549 cells assessed as decrease in cell viability after 120 hrs by MTS assay; type: functional, cell-based; conditions: BT-549, 120 h
Hs-578T = assay: Cytotoxicity against human Hs578T cells assessed as decrease in cell viability after 120 hrs by MTS assay; type: functional, cell-based
MDA-MB-231 [5] = assay: Cytotoxicity against human MDA-MB-231 cells assessed as decrease in cell viability after 120 hrs by MTS assay; type: functional, cell-based; conditions: MDA-MB-231, 120 h
MDA-MB-436 = assay: Cytotoxicity against human MDA-MB-436 cells assessed as decrease in cell viability after 120 hrs by MTS assay; type: functional, cell-based; conditions: MDA-MB-436, 120 h
HCC1937 = assay: Cytotoxicity against human HCC1937 cells assessed as decrease in cell viability after 120 hrs by MTS assay; type: functional, cell-based; conditions: HCC1937, 120 h

Activity [4]	Compound	Activity (MDA-MB-231 [1])	inhibition [2]	Activity (MDA-MB-231 [3])	IC50 (MCF-10A) [µM]	IC50 (SUM-159-PT) [µM]	IC50 (MDA-MB-468) [µM]	IC50 (BT-549) [µM]	IC50 (Hs-578T) [µM]	IC50 (MDA-MB-231 [5]) [µM]	IC50 (MDA-MB-436) [µM]	IC50 (HCC1937) [µM]
Active	O=c1c2ccccc2nc(/C=C/c2cccnc2)n1Cc1ccc(Cl)cc1	Active	Active	inactive	48.3	5.5	5.7	6.4	4.2	6.7	4.1	13.7
–	O=c1c2ccccc2nc(/C=C/c2cccnc2)n1Cc1ccccc1	Active	–	–	47.7	84.1	10.2	35.4	9.6	11.1	5.7	89.1
–	O=c1c2ccccc2nc(/C=C/c2cccnc2)n1CC1CCCCC1	–	Active	–	–	–	–	–	–	–	–	–
